Screening data (PubChem)
A selection: hits, their analogues and other compounds. The true share with any hit is near 1.2%.
ABHD5 PLIN5 PPI: ABHD5-PLIN5 interaction inhibitors, primary screen, cell lysate, split luciferase complementation, luminescence | Split G. princeps luciferase complementation, 4 h | 0.78% of 360,000 active | Perilipin-5 (Homo sapiens) + 1-acylglycerol-3-phosphate O-acyltransferase ABHD5 (Homo … | inhibition, % at 4 µM;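 active means inhibition above the mean inhibition across every tested compound plus 3 SD, cut at about 22% in these data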
FN deposit inh: inhibitors of fibronectin matrix deposition, primary screen, AH1F cells, Alexa488-fibronectin fluorescence, plate reader; AH1F fibroblasts, overnight; AID 743247, 2014; 0.086% of 350,000 active; inhibition, % at 12.6 µM;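 active means mean inhibition across replicates of 30% or more, regardless of how many single replicates reach that level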
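Material: AH1F fibroblast monolayer depositing Alexa488-labelled fibronectin into matrix | Input: 10000 AH1F cells/well | Medium: DMEM plus 2% serum, read in PBS | Reagent: Alexa488-fibronectin, 24 nM final in well | Compound dosing: One dose per compound, pinned | Schedule: 1 h adhesion, overnight exposure | Measured by: Fluorescence at 485 nm excitation, 525 nm emission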
APOBEC3G inh: APOBEC3G DNA deaminase inhibitors, primary screen, biochemical, fluorescence, single-stranded DNA substrate, uHTS; DNA dC->dU-editing enzyme APOBEC-3G (Homo sapiens), Q9HC16; recombinant A3G, ssDNA deamination FAM/TAMRA fluorescence; inhibition, % at 20 µM; 0.28% of 330,000 active; AID 493012, 2011;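 active means inhibition of at least 40% at 20 µM, with no more than 30% in the related APOBEC3A deaminase screen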
APOBEC3A inh: APOBEC3A ssDNA deaminase inhibitors, primary screen, selectivity assay for APOBEC3G inhibitor project, biochemical, FAM/TAMRA oligo cleavage fluorescence | AID 493011, 2011 | DNA dC->dU-editing enzyme APOBEC-3A (Homo sapiens), P31941 | recombinant A3A, FAM/TAMRA ssDNA deamination fluorescence | 0.41% of 330,000 active | inhibition, % at 20 µM;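 active means at least 40% inhibition at 20 µM here, with at most 30% in a related deaminase screen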
Target sequence (P31941 whole entry, looked up): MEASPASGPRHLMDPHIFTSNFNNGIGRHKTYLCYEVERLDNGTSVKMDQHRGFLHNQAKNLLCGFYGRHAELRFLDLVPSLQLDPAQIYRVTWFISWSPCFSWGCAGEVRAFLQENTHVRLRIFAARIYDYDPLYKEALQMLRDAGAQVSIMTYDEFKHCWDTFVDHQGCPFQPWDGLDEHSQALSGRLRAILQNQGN
A3G conf: APOBEC3G deaminase inhibitor retest, confirmation, biochemical, fluorescence, single-stranded DNA substrate, single concentration | inhibition, % at 20 µM | recombinant A3G ssDNA deaminase, UDG/FAM-TAMRA fluorescence | 72% of 890 active | AID 493152, 2011 | shares compounds with APOBEC3G inh;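 active means inhibition reaching a set limit in any replicate at 20 µM, the limit being 80% of the first screen's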
UDG A3G counter: E. coli UDG inhibitors, confirmation, counter-screen for APOBEC3G inhibitor project, biochemical, single concentration, fluorescence, FAM/TAMRA oligo | shares compounds with APOBEC3G inh | inhibition, % at 20 µM | 710 tested, under 10 active | UDG counterscreen;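 active means compounds giving 40% or more inhibition at 20 µM in any one of the three replicates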;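 further: inhibitors lower the FAM signal released by uracil excision and alkaline cleavage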
Target sequence (P12295 whole entry, looked up): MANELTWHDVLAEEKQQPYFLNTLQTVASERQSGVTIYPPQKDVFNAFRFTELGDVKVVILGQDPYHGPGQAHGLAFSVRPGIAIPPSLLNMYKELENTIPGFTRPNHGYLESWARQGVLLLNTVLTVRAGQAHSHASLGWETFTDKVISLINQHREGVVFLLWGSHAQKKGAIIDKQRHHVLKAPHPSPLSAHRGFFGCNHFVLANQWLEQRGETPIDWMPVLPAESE
Numbers stand for hits.

What do the screens show for `Cc1[nH]c2ccccc2c1/C=N/Nc1nc(Nc2ccccc2)nc(N2CCOCC2)n1`?
ABHD5 PLIN5 PPI: inactive; FN deposit inh: inactive; APOBEC3G inh: inactive; APOBEC3A inh: inactive

Results for COC(=O)C[C@H]1CC[C@H]2[C@@H](COC[C@H](O)CN2S(=O)(=O)c2cn(C)cn2)O1 ?
FN deposit inh: inactive

What do the screens show for `Cc1ccc(C2(C)NC(=O)N(CC(=O)Nc3nc(-c4ccccn4)cs3)C2=O)cc1` (configuration not stated)?
ABHD5 PLIN5 PPI: inactive; FN deposit inh: inactive; APOBEC3G inh: 55.9; APOBEC3A inh: inactive; A3G conf: 67.4; UDG A3G counter: inactive

Results for CCc1cccc(C)c1NC(=S)NCc1ccc2c(c1)cc(C)n2C ?
ABHD5 PLIN5 PPI: inactive; FN deposit inh: inactive; APOBEC3G inh: 40.4; APOBEC3A inh: inactive; A3G conf: inactive; UDG A3G counter: inactive

What do the screens show for `COCCn1c(SCC(=O)N2CCc3ccccc32)nc2c(c1=O)SC(C)C2` (configuration not stated)?
ABHD5 PLIN5 PPI: inactive; FN deposit inh: inactive; APOBEC3G inh: inactive; APOBEC3A inh: inactive

How did O=C(Nc1ccc(Cl)cc1Cl)c1ccc2c(c1)OCCO2 do in these assays?
ABHD5 PLIN5 PPI: inactive; FN deposit inh: inactive; APOBEC3G inh: inactive; APOBEC3A inh: inactive

What do the screens show for `Cc1ccc(S(=O)(=O)Nc2ccc3c(c2)C(=O)N([C@@H](C)CO)C[C@H](C)[C@@H](CN(C)Cc2ccc(C(=O)Nc4ccccc4N)cc2)OCCCC[C@@H](C)O3)cc1`?
FN deposit inh: inactive

How did S=c1[nH]nc(C2CCCCC2)n1/N=C/c1ccncc1 do in these assays?
ABHD5 PLIN5 PPI: inactive; FN deposit inh: inactive; APOBEC3G inh: 48.0; APOBEC3A inh: inactive; A3G conf: 68.5; UDG A3G counter: inactive

Results for COc1cc(/C=N/n2c(-c3cc(C)[nH]n3)n[nH]c2=S)cc(OC)c1O ?
ABHD5 PLIN5 PPI: inactive; FN deposit inh: inactive; APOBEC3G inh: inactive; APOBEC3A inh: inactive

Results for C=CCn1c(=O)c2ccccc2n2c(=S)[nH]nc12 ?
ABHD5 PLIN5 PPI: inactive; FN deposit inh: inactive; APOBEC3G inh: 50.3; APOBEC3A inh: inactive; A3G conf: 80.0; UDG A3G counter: inactive

How did CC(C)CS(=O)(=O)C1=NN2C(=N)/C(=C\c3ccc(OC(=O)c4ccco4)cc3)C(=O)N=C2S1 do in these assays?
ABHD5 PLIN5 PPI: inactive; FN deposit inh: inactive; APOBEC3G inh: inactive; APOBEC3A inh: inactive

Results for CC1(C)Cc2c(c(N3CCOCC3)nc3sc(C(=O)N4CCCCC4)c(N)c23)CO1 ?
ABHD5 PLIN5 PPI: inactive; FN deposit inh: inactive; APOBEC3G inh: 46.8; APOBEC3A inh: inactive; A3G conf: 28.4; UDG A3G counter: inactive

What do the screens show for `C=CCn1c(-c2cccc(Cl)c2)n[nH]c1=S`?
ABHD5 PLIN5 PPI: inactive; APOBEC3G inh: 48.5; APOBEC3A inh: inactive; A3G conf: 86.1; UDG A3G counter: inactive

Results for Cc1ccc(C(=O)N2CCC3(CC2)Oc2ccc(Cl)cc2C(=O)C32CC(c3cccnc3)=NO2)s1 (configuration not stated) ?
ABHD5 PLIN5 PPI: inactive; FN deposit inh: inactive; APOBEC3G inh: inactive; APOBEC3A inh: inactive

How did COc1ccc(C[C@@H]2CCn3cc(nn3)COC[C@H](C)NC2=O)cc1 do in these assays?
FN deposit inh: inactive

Results for COc1cc(C=CC(=O)c2cc(OC)c(OC)c(OC)c2)cc(OC)c1OC ?
ABHD5 PLIN5 PPI: inactive; FN deposit inh: inactive

Results for CSc1ccc(/C=N/n2c(C3CCCCC3)n[nH]c2=S)cc1 ?
ABHD5 PLIN5 PPI: inactive; FN deposit inh: inactive; APOBEC3G inh: inactive; APOBEC3A inh: inactive

What do the screens show for `C=CCn1c(-c2cccc([N+](=O)[O-])c2)n[nH]c1=S`?
ABHD5 PLIN5 PPI: inactive; FN deposit inh: inactive; APOBEC3G inh: 43.0; APOBEC3A inh: inactive; A3G conf: 68.0; UDG A3G counter: inactive

Results for CCC(C)(C)n1nnnc1C(c1ccc2ncccc2c1)N1CCN(c2ccc(O)cc2)CC1 (configuration not stated) ?
ABHD5 PLIN5 PPI: inactive; FN deposit inh: inactive; APOBEC3G inh: 41.0; APOBEC3A inh: inactive; A3G conf: inactive

Results for COC(C/C=C/[C@H](O)[C@@H](C)OCc1ccccc1)OC ?
ABHD5 PLIN5 PPI: inactive; FN deposit inh: inactive; APOBEC3G inh: inactive; APOBEC3A inh: inactive

Results for COc1cc(/C=C/C(=O)O)ccc1O ?
ABHD5 PLIN5 PPI: inactive; APOBEC3G inh: inactive; APOBEC3A inh: inactive

What do the screens show for `c1cncc(-c2ccc(C3[C@H]4CNC[C@@H]3N4CC3CCCCC3)cc2)c1` (some centres not stated)?
FN deposit inh: inactive

What do the screens show for `CCc1cc(-c2n[nH]c(=S)n2CC)cs1`?
ABHD5 PLIN5 PPI: inactive; FN deposit inh: inactive; APOBEC3G inh: 52.0; APOBEC3A inh: inactive; A3G conf: 82.7; UDG A3G counter: inactive

Results for N#Cc1c(-c2cccnc2)c2c([nH]c1=S)CCCC2 ?
ABHD5 PLIN5 PPI: inactive; APOBEC3G inh: 50.3; APOBEC3A inh: inactive; A3G conf: 86.1; UDG A3G counter: inactive

How did CCn1c(CSc2nc3ccccc3s2)n[nH]c1=S do in these assays?
ABHD5 PLIN5 PPI: inactive; FN deposit inh: inactive; APOBEC3G inh: 46.7; APOBEC3A inh: inactive; A3G conf: 59.2; UDG A3G counter: inactive

What do the screens show for `O=C(CNc1cc(S(=O)(=O)N2CCOCC2)ccc1N1CCOCC1)Nc1cccc(C(F)(F)F)c1`?
ABHD5 PLIN5 PPI: inactive; APOBEC3G inh: 40.6; APOBEC3A inh: inactive; A3G conf: inactive

What do the screens show for `O=[N+]([O-])c1ccc(N2CCN(c3ccc(O)cc3)CC2)cn1`?
ABHD5 PLIN5 PPI: inactive; FN deposit inh: inactive; APOBEC3G inh: 46.5; APOBEC3A inh: inactive; A3G conf: inactive

What do the screens show for `Nn1c(Cc2cccc3ccccc23)n[nH]c1=S`?
ABHD5 PLIN5 PPI: inactive; FN deposit inh: inactive; APOBEC3G inh: 47.3; APOBEC3A inh: inactive; A3G conf: 82.2; UDG A3G counter: inactive

How did O=S(=O)(Nc1nc2ccccc2nc1NCc1ccco1)c1ccccc1 do in these assays?
ABHD5 PLIN5 PPI: inactive; APOBEC3G inh: inactive; APOBEC3A inh: inactive

What do the screens show for `COC(=O)CCC(=O)Nc1sc(C)c(C)c1C(N)=O`?
ABHD5 PLIN5 PPI: inactive; APOBEC3G inh: 56.6; APOBEC3A inh: inactive; A3G conf: 54.6; UDG A3G counter: inactive

How did O=C(NCCCc1ccccc1)[C@@H]1Cc2ccccc2CN1 do in these assays?
ABHD5 PLIN5 PPI: inactive; FN deposit inh: inactive; APOBEC3G inh: 61.7; APOBEC3A inh: inactive; A3G conf: 20.0; UDG A3G counter: inactive

Results for CCCc1cc(-c2n[nH]c(=S)n2CC)cs1 ?
ABHD5 PLIN5 PPI: inactive; APOBEC3G inh: 43.0; APOBEC3A inh: inactive; A3G conf: 78.6; UDG A3G counter: inactive
